Results reported in ChEMBL document CHEMBL2321783, “Structure-activity relationships of peptides incorporating a bioactive reverse-turn heterocycle at the melanocortin receptors: identification of a 5800-fold mouse melanocortin-3 receptor (mMC3R) selective antagonist/partial agonist versus the mouse melanocortin-4 receptor (mMC4R)” (J Med Chem, 2013).

Target: Melanocortin receptor 3 (Mus musculus, UniProt P33033)
Assay: Agonist activity at mouse MC3 receptor expressed in HEK293 cells after 6 hrs by cAMP-based beta-galactosidase reporter gene assay
Assay type: functional, cell-based
In short: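 HEK-293 cells stably expressing the mouse receptor, kept in DMEM with 10% fetal calf serum, transfected with CRE/β-galactosidase reporter. Efficacy is relative to NDP-MSH on the same plate. EC50 is the mean of duplicate wells from three or more independent experiments, fitted by nonlinear least squares.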

Chain of Melanocortin receptor 3 (P33033 whole entry): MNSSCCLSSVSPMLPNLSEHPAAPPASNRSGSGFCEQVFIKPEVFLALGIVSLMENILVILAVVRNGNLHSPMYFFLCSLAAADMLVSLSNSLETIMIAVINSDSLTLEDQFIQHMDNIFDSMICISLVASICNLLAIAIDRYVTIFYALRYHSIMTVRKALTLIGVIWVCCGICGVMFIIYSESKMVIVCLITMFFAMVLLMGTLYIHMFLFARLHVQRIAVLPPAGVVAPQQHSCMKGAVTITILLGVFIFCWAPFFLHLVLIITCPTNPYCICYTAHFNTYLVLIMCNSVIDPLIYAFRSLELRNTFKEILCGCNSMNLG

| SMILES | EC50 [nM] |
| --- | --- |
| C[C@@H]1NC(=O)[C@H](CC(N)=O)NC(=O)[C@H](Cc2c[nH]c3ccccc23)N2C[C@H](CCCNC(=N)N)NC(=O)[C@@H](CSCC2=O)NC(=O)[C@@H](Cc2ccccc2)NC(=O)[C@@H]2CCCN2C(=O)[C@@H](NC(=O)[C@@H](N)Cc2ccc(O)cc2)CSSC[C@@H](C(=O)N[C@@H](Cc2ccc(O)cc2)C(N)=O)NC(=O)[C@H](Cc2ccccc2)NC1=O | 1900 |
| C[C@@H]1NC(=O)[C@H](CC(N)=O)NC(=O)[C@H](Cc2c[nH]c3ccccc23)N2C[C@H](CCCNC(=N)N)NC(=O)[C@@H](CSCC2=O)NC(=O)[C@@H](Cc2cccc3ccccc23)NC(=O)[C@H](Cc2cnc[nH]2)NC(=O)[C@@H](NC(=O)[C@@H](N)Cc2ccc(O)cc2)CSSC[C@@H](C(=O)N[C@@H](Cc2ccc(O)cc2)C(N)=O)NC(=O)[C@H](Cc2ccccc2)NC1=O | 190 |
| C[C@@H]1NC(=O)[C@H](CC(N)=O)NC(=O)[C@@H](Cc2ccc3ccccc3c2)N2C[C@H](CCCNC(=N)N)NC(=O)[C@@H](CSCC2=O)NC(=O)[C@@H](Cc2ccccc2)NC(=O)[C@H](Cc2cnc[nH]2)NC(=O)[C@@H](NC(=O)[C@@H](N)Cc2ccc(O)cc2)CSSC[C@@H](C(=O)N[C@@H](Cc2ccc(O)cc2)C(N)=O)NC(=O)[C@H](Cc2ccccc2)NC1=O | 180 |
| C[C@@H]1NC(=O)[C@H](CC(N)=O)NC(=O)[C@H](Cc2ccc(-c3ccccc3)cc2)N2C[C@H](CCCN=C(N)N)NC(=O)[C@@H](CSCC2=O)NC(=O)[C@@H](Cc2ccccc2)NC(=O)[C@H](Cc2cnc[nH]2)NC(=O)[C@@H](NC(=O)[C@@H](N)Cc2ccc(O)cc2)CSSC[C@@H](C(=O)N[C@@H](Cc2ccc(O)cc2)C(N)=O)NC(=O)[C@H](Cc2ccccc2)NC1=O | 230 |
| C[C@@H]1NC(=O)[C@H](CC(N)=O)NC(=O)[C@H](Cc2c[nH]c3ccccc23)N2C[C@H](CCCNC(=N)N)NC(=O)[C@@H](CSCC2=O)NC(=O)[C@@H](Cc2ccccc2)NC(=O)[C@H](Cc2ccccc2)NC(=O)[C@@H](NC(=O)[C@@H](N)Cc2ccc(O)cc2)CSSC[C@@H](C(=O)N[C@@H](Cc2ccc(O)cc2)C(N)=O)NC(=O)[C@H](Cc2ccccc2)NC1=O | 4500 |
| C[C@@H]1NC(=O)[C@H](CC(N)=O)NC(=O)[C@H](Cc2ccc3ccccc3c2)N2C[C@H](CCCNC(=N)N)NC(=O)[C@@H](CSCC2=O)NC(=O)[C@@H](Cc2ccccc2)NC(=O)[C@H](Cc2cnc[nH]2)NC(=O)[C@@H](NC(=O)[C@@H](N)Cc2ccc(O)cc2)CSSC[C@@H](C(=O)N[C@@H](Cc2ccc(O)cc2)C(N)=O)NC(=O)[C@H](Cc2ccccc2)NC1=O | 200 |
| C[C@@H]1NC(=O)[C@H](CC(N)=O)NC(=O)[C@H](C)N2C[C@H](CCCNC(=N)N)NC(=O)[C@@H](CSCC2=O)NC(=O)[C@@H](Cc2ccccc2)NC(=O)[C@H](Cc2cnc[nH]2)NC(=O)[C@@H](NC(=O)[C@@H](N)Cc2ccc(O)cc2)CSSC[C@@H](C(=O)N[C@@H](Cc2ccc(O)cc2)C(N)=O)NC(=O)[C@H](Cc2ccccc2)NC1=O | 2230 |
| C[C@@H]1NC(=O)[C@H](CC(N)=O)NC(=O)[C@H](Cc2c[nH]c3ccccc23)N2C[C@H](CCCN=C(N)N)NC(=O)[C@@H](CSCC2=O)NC(=O)[C@@H](Cc2ccccc2)NC(=O)[C@H](Cc2cnc[nH]2)NC(=O)[C@@H](NC(=O)[C@@H](N)Cc2ccc(O)cc2)CSSC[C@@H](C(=O)N[C@@H](Cc2ccc(O)cc2)C(N)=O)NC(=O)[C@H](Cc2ccccc2)NC1=O | 324 |
| C[C@@H]1NC(=O)[C@H](CC(N)=O)NC(=O)[C@H](Cc2c[nH]c3ccccc23)N2C[C@H](CCCCNC(=N)N)NC(=O)[C@@H](CSCC2=O)NC(=O)[C@@H](Cc2ccccc2)NC(=O)[C@H](Cc2cnc[nH]2)NC(=O)[C@@H](NC(=O)[C@@H](N)Cc2ccc(O)cc2)CSSC[C@@H](C(=O)N[C@@H](Cc2ccc(O)cc2)C(N)=O)NC(=O)[C@H](Cc2ccccc2)NC1=O | 1830 |
